Measured values taken from ChEMBL document CHEMBL3608304, “Anti-inflammatory Labdane Diterpenoids from Leonurus macranthus” (J Nat Prod, 2015).

Tests used:
[1] = Toxicity against mouse BV2 cells assessed as effect on cell viability at 80 uM incubated for 24 hrs by MTT assay; type: cell-based; details: bv-2, 24 h
[2] = test system: BV-2; assay: Inhibition of LPS-activated nitric oxide production in mouse BV2 cells pre-treated for 60 mins before LPS challenge for 24 hrs by Griess assay; type: functional, cell-based
Method in brief: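 LPS-activated BV-2 microglial cells; NO production measured by Griess assay; indomethacin as positive control; results expressed as IC50 (μM).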

[3] = test system: BV-2; assay: Inhibition of LPS-activated nitric oxide production in mouse BV2 cells at 80 uM pre-treated for 60 mins before LPS challenge for 24 hrs by Griess assay; type: functional

SMILES	IC50 [2]	Activity [1]	inhibition at 80 µM [3]
CC(=O)OC[C@@]1(C)[C@H](OC(C)=O)CC[C@@]2(C)[C@H]1[C@H](O)C(=O)[C@@H](C)[C@]21CC[C@@](C)(CCO)O1	41.7 µM	Non-toxic	
CC(=O)O[C@@H]1C(=O)[C@@H](C)[C@]2(CC[C@@](C)(CCO)O2)[C@@]2(C)CC[C@@H](OC(C)=O)[C@](C)(CO)[C@H]12	16.2 µM	Non-toxic	
CC(=O)OCC[C@]1(C)CC[C@@]2(O1)[C@H](C)[C@@H](O)[C@@H](OC(C)=O)[C@H]1[C@@](C)(COC(C)=O)[C@H](OC(C)=O)CC[C@@]12C	11 µM	Non-toxic	
CC(=O)OC[C@@]1(C)[C@H](O)CC[C@@]2(C)[C@H]1CC(=O)[C@@H](C)[C@]21CC[C@@](C)(CCO)O1	36.9 µM	Non-toxic	
CC(=O)OC[C@@]1(C)[C@H](O)CC[C@]2(C)C(CCC(C)(O)CCO)=C(C)C(=O)[C@@H](O)[C@@H]12 (stereo partly drawn)	53.6 µM	Non-toxic	
CC(=O)O[C@@H]1CC[C@]2(C)C(CCC(C)(O)CCO)=C(C)C(=O)[C@@H](O)[C@H]2[C@@]1(C)CO (stereo partly drawn)			< 50%
CC(=O)OC[C@@]1(C)[C@H](O)CC[C@]2(C)C(CCC(C)(O)CCO)=C(C)C(=O)[C@@H](OC(C)=O)[C@@H]12 (stereo partly drawn)			< 50%
CC(=O)OC[C@@]1(C)[C@H](OC(C)=O)CC[C@]2(C)C(CCC(C)(O)CCO)=C(C)C(=O)[C@@H](OC(C)=O)[C@@H]12 (stereo partly drawn)			50%
COc1ccc2c(c1)c(CC(=O)O)c(C)n2C(=O)c1ccc(Cl)cc1 [INDOMETHACIN]	35.7 µM		

More lines, main results first:

IC50 [2]	SMILES	Activity [1]	inhibition at 80 µM [3]
63.7 µM	CC(=O)OCC[C@]1(C)CC[C@@]2(O1)[C@H](C)C(=O)[C@@H](OC(C)=O)[C@H]1[C@@](C)(COC(C)=O)[C@H](O)CC[C@@]12C	Non-toxic	
45.7 µM	CC(=O)OCC[C@]1(C)CC[C@@]2(O1)[C@H](C)C(=O)[C@@H](O)[C@H]1[C@@](C)(COC(C)=O)[C@H](O)CC[C@@]12C	Non-toxic	
48.1 µM	CC(=O)OCC[C@]1(C)CC[C@@]2(O1)[C@H](C)C(=O)[C@@H](OC(C)=O)[C@H]1[C@@](C)(COC(C)=O)[C@H](OC(C)=O)CC[C@@]12C	Non-toxic	
20.7 µM	CC(=O)OC[C@@]1(C)[C@H](OC(C)=O)CC[C@@]2(C)[C@H]1[C@H](OC(C)=O)C(=O)[C@@H](C)[C@]21CC[C@@](C)(CCO)O1	Non-toxic	
13.2 µM	CC(=O)OCC[C@]1(C)CC[C@@]2(O1)[C@H](C)[C@@H](O)C(=O)[C@H]1[C@@](C)(COC(C)=O)[C@H](O)CC[C@@]12C	Non-toxic	
10 µM	CC(=O)OCC[C@]1(C)CC[C@@]2(O1)[C@H](C)[C@@H](OC(C)=O)[C@@H](O)[C@H]1[C@@](C)(COC(C)=O)[C@H](OC(C)=O)CC[C@@]12C	Non-toxic	
12.7 µM	CC(=O)OCCC(C)(O)CCC1=C(C)C(=O)[C@@H](OC(C)=O)[C@H]2[C@@](C)(COC(C)=O)[C@H](OC(C)=O)CC[C@]12C (stereo partly drawn)	Non-toxic	
